Bioassay records (PubChem BioAssay)
Shown are actives, neighbours in structure and some others; about 2.2% of the full set was active somewhere.
CHRM5 PAM: positive allosteric modulators of human muscarinic M5 receptor; CHO-K1 hM5, Fluo-8 calcium, ACh EC20 PAM; 0% = ACh EC20, 100% = ACh EC100; activation, % at 3 µM; 360,000 compounds, 0.3% hits;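 active = activation above the run cutoff, the mean activation of all test compounds plus 3 SD, cut at about 18% in these data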
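system = human M5 receptor in CHO-K1 cells | reagent = EC20 acetylcholine as agonist stimulus | compound dosing = single-point, 3 µM nominal | incubation = Fluo-8 loading 80 min at 37 °C plus 30 min room temperature | detection = Fluo-8 calcium dye fluorescence, kinetic read | benchmarks = low control EC20 acetylcholine (0%), high control EC100 acetylcholine (100%)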
M5 antag: blocks acetylcholine activation of human M5 receptor; P08912; CHO-hM5 cells, Fluo-8 calcium fluorescence, ACh EC80; inhibition, % at 3 µM; 360,000 compounds, 0.59% hits; AID 624040;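 active = inhibition above a per-plate cutoff, the mean of that plate's test compounds plus 3 SD, cut at about 27% in these data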
CHRM1 agonist: activates human CHRM1 receptor; P11229; CHO-K1 hM1, Fluo-8 calcium fluorescence, agonist mode; 0% DMSO, 100% acetylcholine EC100; activation, % at 3 µM; 360,000 compounds, 0.33% hits;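 active = activation above the run's mean compound activation plus 3 SD, cut at about 16% in these data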;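 note: peak over basal fluorescence ratio within a 140 s kinetic read after compound addition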
Target sequence (P11229 whole entry, looked up): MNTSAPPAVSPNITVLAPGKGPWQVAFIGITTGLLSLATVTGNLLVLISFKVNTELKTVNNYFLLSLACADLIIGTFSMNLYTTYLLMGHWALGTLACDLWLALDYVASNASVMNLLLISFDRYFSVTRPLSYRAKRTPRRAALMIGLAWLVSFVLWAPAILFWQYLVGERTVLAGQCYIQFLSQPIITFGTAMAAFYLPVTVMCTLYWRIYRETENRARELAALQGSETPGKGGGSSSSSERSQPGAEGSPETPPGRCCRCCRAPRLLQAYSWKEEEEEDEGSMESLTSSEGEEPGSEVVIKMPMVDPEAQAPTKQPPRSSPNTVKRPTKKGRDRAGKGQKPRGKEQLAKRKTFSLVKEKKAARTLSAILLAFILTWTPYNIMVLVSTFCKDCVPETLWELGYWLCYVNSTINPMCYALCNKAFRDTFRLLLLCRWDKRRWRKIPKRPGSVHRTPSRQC
M1 PAM: positive allosteric modulators of human M1 muscarinic receptor | CHO-K1 hM1, Fluo-8 calcium fluorescence, ACh EC20; 0% = ACh EC20, 100% = maximal ACh | P11229 | activation, % at 3 µM | 360,000 compounds, 0.088% hits; in the data active = activation above about 19%, passing the limit was not always enough
CHRM5 agonist: CHRM5 agonism in calcium assay | P08912 | CHO-K1 hM5 cells, Fluo-8 calcium fluorescence; 0% DMSO wells, 100% maximal acetylcholine response | activation, % at 3 µM | 360,000 compounds, 0.19% hits;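 active = activation above the run's mean over test compounds plus 3 SD, cut at about 23% in these data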;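 note: signal is peak over basal fluorescence ratio across the kinetic read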
CHRM1 antagonist: antagonists of human M1 muscarinic receptor | CHO-K1 hM1, Fluo-8 calcium fluorescence, ACh EC80 antagonist | inhibition, % at 3 µM | 360,000 compounds, 1.3% hits;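 active = percent inhibition above its own plate's cutoff, namely the mean of that plate's compound wells plus 3 SD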;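 note: peak over basal fluorescence ratio during 140 s after agonist addition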
Numbers stand for hits; 0 = inactive.

SMILES | CHRM5 PAM | M5 antag | CHRM1 agonist | M1 PAM | CHRM5 agonist | CHRM1 antagonist
CCCn1c(SCC(=O)NNC(=O)c2ccc(C)cc2)nnc1C(C)C | 0 | 0 | 0 | 0 | 0 | 0
CCN(CC)c1ccc(/C=C(/C#N)C(=O)NCc2ccccc2)o1 | 0 | 0 | 16.2 | 0 | 29.8 | 0
O=C(c1cc(F)c(F)cc1Cl)N1CCCc2ccccc21 | 0 | 0 | 0 | 0 | 0 | 0
CN(Cc1nc(-c2ccccn2)no1)S(=O)(=O)c1ccc(Cl)cc1 | 0 | 0 | 0 | 0 | 0 | 0
C=CCSc1nnc2nc3c(nn12)c1cc(C)ccc1n3CC=C | 40.5 | 0 | 0 | 0 | 0 | 0
COc1ccc(-n2c3c(cc(C#N)c2=O)C(=O)CCC3)cc1 | 0 | 0 | 0 | 0 | 0 | 0
COc1ccc(Br)cc1C(=O)NC(=S)Nc1ccc(CN2CCOCC2)cc1 | 0 | 0 | 0 | 0 | 0 | 32.0
c1ccc(OCCOCCN2CCN(C(c3ccccc3)c3ccccc3)CC2)cc1 | 0 | 51.9 | 0 | 0 | 0 | 99.5
COc1ccc(CNC(=O)c2sc(=O)n(Cc3ccc(-c4ccccc4)cc3)c2C)cc1OC | 0 | 30.2 | 0 | 0 | 0 | 0
CCn1ccc(C(=O)NC2=C(C#N)CCC2)n1 | 21 | 0 | 0 | 0 | 0 | 0
O=C(c1ccc(Cl)c(S(=O)(=O)N2CCc3ccccc32)c1)N1CCN(c2ccccc2O)CC1 | 0 | 0 | 0 | 0 | 0 | 25
CCN(CC)c1ccc(C=C2C(=O)OC(c3ccccc3)OC2=O)cc1 (configuration not stated) | 0 | 0 | 0 | 0 | 0 | 0
COc1ccc(CC(=O)N[C@@H](C)C(=O)N2CCC3(CC2)NCCc2[nH]cnc23)cc1 | 0 | 0 | 0 | 0 | 0 | 0
CSC1=NSC2=NC(=O)/C(=C/c3coc4ccc(O)cc4c3=O)C(=N)N12 | 0 | 28 | 42 | 0 | 53 | 34
O=C(N/N=C/c1c(O)ccc2ccccc12)c1cccnc1 | 0 | 0 | 0 | 0 | 0 | 0
CCC(C)c1ccc(C(C)NC(=S)NCc2ccc(F)cc2)cc1 (configuration not stated) | 0 | 0 | 0 | 0 | 0 | 34
CCN(Cc1cc2ccccc2[nH]c1=O)C(=O)C1CCCCC1 | 0 | 0 | 0 | 0 | 0 | 0
Cc1ccc(S(=O)(=O)N2CCC(C(=O)N3CCC[C@H]3C(=O)NC3CCS(=O)(=O)C3)CC2)cc1 (some centres not stated) | 0 | 0 | 0 | 0 | 0 | 54.0
O=C(NN1C(=O)/C(=C/c2ccc(O)cc2)SC1=S)c1cccc(O)c1 | 0 | 0 | 0 | 0 | 25 | 0
O=C(O)CSc1nc(C(F)(F)F)cc(=O)n1-c1ccccc1 | 0 | 0 | 0 | 0 | 0 | 0
CC1(C)CC(=O)C2=C(C1)Nc1ccccc1NC2c1cccc(F)c1 (configuration not stated) | 0 | 0 | 0 | 0 | 0 | 0
Cn1c(=O)n(C)c2cc(NC(=O)COc3ccc(F)cc3)ccc21 | 0 | 0 | 0 | 0 | 0 | 0
O=C(NCCc1nc2ccccc2[nH]1)c1ccc(Cl)c([N+](=O)[O-])c1 | 0 | 0 | 0 | 0 | 0 | 28.7
CSc1cccc(NC(=O)Nc2ccc(Cl)cc2)c1 | 0 | 31 | 0 | 0 | 0 | 0
CN1CCC(=C2c3ccccc3CCc3sccc32)CC1 | 0 | 99 | 0 | 0 | 0 | 98
SMILES | CHRM5 PAM | M5 antag | CHRM1 agonist | M1 PAM | CHRM5 agonist | CHRM1 antagonist
Cc1cccc(C)c1NC(=O)N1CCC(c2nc3ccccc3o2)CC1 | 0 | 0 | 0 | 0 | 0 | 28
CCCCC(=O)Nc1ccc2c(c1)nc(CCN1CCN(c3ccccn3)CC1)n2C | 0 | 0 | 0 | 0 | 0 | 74
c1ccc(Nc2nc(-c3ccncc3)nc3ccccc23)cc1 | 0 | 0 | 0 | 0 | 0 | 0
COc1ccc(Cn2c(-c3ccccc3)nc3c(c(=O)c4ccccc4n3C)c2=O)cc1 | 0 | 0 | 0 | 0 | 0 | 0
CCOC(=O)CNC(=O)c1cnc(Nc2ccccc2OC)c2ccccc12 | 0 | 0 | 0 | 0 | 0 | 0
CC(O)CC(=O)OC[C@]12CC[C@H]3[C@@](C)(CC[C@H]4C(C)(C)CCC[C@]34C)[C@@H]1CC(C1=CC(=O)OC1O)O2 (some centres not stated) | 0 | 0 | 0 | 0 | 0 | 0
CCOc1ccccc1N(CC(=O)NCC1CCCO1)C(=O)CCC(=O)Nc1ccccn1 (configuration not stated) | 0 | 42 | 0 | 0 | 0 | 0
COc1cccc(C(=O)C2CCCN(Cc3cn(C)nc3-c3ccccc3)C2)c1 (configuration not stated) | 0 | 0 | 0 | 0 | 0 | 0
CCN(CC)C(=O)C1=C(C)N(CCCOC)C(=O)C(CC(=O)NC2CC2)C1 (configuration not stated) | 0 | 0 | 0 | 0 | 0 | 0
CCOc1ccc(-c2cc(C(=O)NCc3ccc(C(F)(F)F)cc3)[nH]n2)c(C)c1 | 0 | 0 | 0 | 0 | 0 | 0
O=C1CCCC2=C1C(c1ccc(Cl)cc1)N1C(=O)CCSC1=N2 (configuration not stated) | 0 | 0 | 0 | 0 | 0 | 0
COc1cc2c(cc1OC)C(c1cccc(Br)c1)NC(=O)C2 (configuration not stated) | 24 | 0 | 0 | 0 | 0 | 0
O=C(CCN1CCN(C(c2ccccc2)c2ccccc2)CC1)N/N=C/c1ccc(O)cc1 | 0 | 0 | 0 | 0 | 0 | 36.9
O=C(c1cccc(F)c1)N1CCCC(C(=O)N2CCCCCC2)C1 (configuration not stated) | 0 | 0 | 0 | 0 | 0 | 0
Cc1nc2c(OCc3ccc(F)cc3)cccn2c1N(C)C(=O)CCC1CCCC1 | 0 | 0 | 0 | 0 | 0 | 43
c1ccc(C(c2ccccc2)c2noc(CN3CCN(CC4CC4)CC3)n2)cc1 | 0 | 0 | 0 | 0 | 0 | 93.5
C=CCNC(=S)NNC(=O)c1cccn(Cc2cccc(Cl)c2)c1=O | 0 | 0 | 0 | 0 | 0 | 21.2
COC(=O)[C@H](Cc1ccccc1)NC(=O)NCCC1=CCCCC1 | 0 | 63 | 0 | 0 | 0 | 39
CCN(CC)CCOC(=O)C1(c2ccccc2)CCCC1 | 0 | 99 | 0 | 0 | 0 | 100
Cc1cccc(Cc2nc3ccccc3[nH]2)c1 | 0 | 0 | 0 | 0 | 0 | 0
C=C(C)C1CC=C(CN2CCN(Cc3ccccc3)CC2)CC1 (configuration not stated) | 0 | 0 | 0 | 0 | 0 | 0
CCN1C(=O)/C(=C/c2ccc(N3CCCC3)cc2)NC1=S | 0 | 59 | 57 | 0 | 97 | 56
CC1CCN(CCc2nc3cc(NC(=O)COc4ccccc4)ccc3n2C)CC1 | 0 | 0 | 0 | 0 | 0 | 0
